Screening results (PubChem BioAssay)
Hits are enriched below; roughly 3.5% of the tested compounds scored in any of these assays.
RGS4 act: RGS4 potentiation or activation | HEK293 M3R/inducible RGS4, carbachol calcium flux Fluo4; active compounds read low | B-score at 10 µM | 310,000 tested, 0.92% active | AID 463111;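 active = B-score of the integrated calcium signal more than 4 SD below the library mean, with starting fluorescence not abnormally high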;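 also: negative B-score means reduced calcium response which marks RGS4 activation or potentiation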
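test system = HEK293 cells with stable M3R and inducible RGS4 | schedule = recording 10 s baseline at 1 Hz, 100 s post-agonist | technique = Fluo4-AM (2 µM) calcium-flux fluorescence, kinetic read | measure = Agonist-evoked peak-minus-minimum fluorescence over baseline, integrated ratio, B score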
RGS4 inh: inhibitors of human RGS4; P49798; HEK293 M3R/RGS4 inducible, Fluo-4 calcium flux; active compounds read high; triggered by carbachol at its EC20; B-score at 10 µM; 310,000 tested, 0.45% active; AID 463165;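 active = B-score, a plate-corrected calcium signal, over three deviations above library mean, with baseline fluorescence within five deviations of library mean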;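 also: RGS4 expression induced by doxycycline in cells with stable M3 receptor; B-score is computed from the integrated fluorescence ratio over baseline after carbachol; higher B-score means a larger calcium signal and so more RGS4 inhibition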
Target sequence (P49798 whole entry, looked up): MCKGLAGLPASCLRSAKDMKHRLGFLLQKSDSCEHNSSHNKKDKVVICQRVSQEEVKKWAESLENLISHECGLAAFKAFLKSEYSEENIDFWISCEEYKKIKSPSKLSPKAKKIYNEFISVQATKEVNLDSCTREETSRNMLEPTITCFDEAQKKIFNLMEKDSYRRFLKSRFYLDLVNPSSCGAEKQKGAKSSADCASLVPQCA
MrgX1 ag: agonists of human MrgX1 receptor; Q96LB2; MrgX1-HEK293 cells, Fluo-4 calcium fluorescence, agonist mode; active compounds read high; B-score at 10 µM; 310,000 tested, 0.44% active;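 active = calcium response B-score plate-corrected fluorescence ratio at least 3 library SD, with starting fluorescence B-score inside 5 SD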
Target sequence (Q96LB2 whole entry, looked up): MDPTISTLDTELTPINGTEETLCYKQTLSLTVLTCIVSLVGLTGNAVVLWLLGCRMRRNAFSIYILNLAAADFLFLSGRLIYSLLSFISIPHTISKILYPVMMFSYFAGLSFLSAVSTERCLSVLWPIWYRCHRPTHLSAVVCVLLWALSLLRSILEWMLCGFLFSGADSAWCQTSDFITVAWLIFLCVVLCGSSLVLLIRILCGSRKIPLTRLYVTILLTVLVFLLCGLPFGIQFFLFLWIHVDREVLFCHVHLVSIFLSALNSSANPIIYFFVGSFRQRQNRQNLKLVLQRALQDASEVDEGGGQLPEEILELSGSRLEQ
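times = overnight plating, then 30 min 37 °C plus 30 min room-temperature dye loading | assay system = stable human MrgX1 HEK293 cell line | input = fifteen thousand cells per well | signal = kinetic calcium dye fluorescence, Fluo-4 NW | dosing = compound delivered in addition one of three | read-out = B-scored fluorescence response ratio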
MrgX1 allo act: human MrgX1 positive allosteric modulation, primary screen; B-score at 10 µM; 310,000 tested, 0.63% active; Q96LB2; MrgX1-HEK293, Fluo-4 calcium flux, FDSS; active compounds read high;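 active = plate-corrected calcium response at least 3 library SD above typical, normal starting fluorescence, not activating the receptor alone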;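 also: compound read alongside a low EC10 to EC30 dose of BAM8-22 agonist; peak minus trough fluorescence over baseline measured at the second addition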
MrgX1 antagonist: antagonists of human MrgX1 receptor | Q96LB2 | MRGX1-HEK293 calcium flux, Fluo-4, BAM8-22 antagonism; active compounds read low | B-score at 10 µM | 310,000 tested, 1.3% active;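 active = calcium-response B-score plate-corrected more than 3 library SD below zero, starting fluorescence within 5 deviations, no agonist response on first addition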;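 also: peak minus trough fluorescence over baseline after final BAM8-22 challenge near maximal dose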
MrgX1 antag conf: confirmation of human MrgX1 receptor antagonists; shares compounds with MrgX1 antagonist; MrgX1-HEK293, BAM8-22 calcium flux, Fluo-4; active compounds read low; remaining BAM8-22 calcium response % of control (active compounds read low), % at 10 µM; 2,300 tested, 19% active;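 active = remaining agonist calcium response no higher than 100% minus 3 SD of agonist-only control wells, with starting fluorescence near control levels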;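 also: agonist BAM8-22 given at a near maximal EC90 to ECmax level; peak minus minimum fluorescence divided by baseline after agonist addition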
HEK293 Ca flux: activity in parental HEK293 cells lacking MrgX1; shares compounds with MrgX1 antagonist; Fluo-4 calcium fluorescence, FDSS; fluorescence ratio F(max-min)/F0 at 10 µM; 4,000 tested, 2% active; AID 624111;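 active = duplicate-averaged calcium fluorescence ratio at least three times the standard deviation of buffer wells, a nonspecific response in parental cells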
HEK293 Ca counter: MrgX1 allosteric activator counter-screen hit in parental HEK293 cells. shares compounds with MrgX1 antagonist. parental HEK293 calcium flux, Fluo-4 fluorescence ratio; active compounds read high. fluorescence ratio F(max-min)/F0 at 10 µM. 4,000 tested, 0.4% active;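 active = calcium fluorescence ratio, averaged over duplicates, at least 3 SD of the buffer-well ratio, meaning a nonspecific response in receptor-free cells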;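 also: untransfected parental HEK293 lacking MrgX1 used as counterscreen for MrgX1 allosteric activators; fluorescence change taken during the second addition on a kinetic imager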
HEK293 Ca cntr2: activity in parental HEK293 cells lacking MrgX1 receptor | 4,000 tested, 8.7% active | shares compounds with MrgX1 antagonist | fluorescence ratio F(max-min)/F0 at 10 µM | AID 624115 | Fluo-4 calcium fluorescence (FDSS); active compounds read high;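 active = calcium fluorescence ratio at least three times the spread of buffer wells, meaning a non-specific response in parental cells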
A number is an active result; - = inactive; . = not tested or not shown.

SMILES | RGS4 act | RGS4 inh | MrgX1 ag | MrgX1 allo act | MrgX1 antagonist | MrgX1 antag conf | HEK293 Ca flux | HEK293 Ca counter | HEK293 Ca cntr2
CCN(Cc1ccncc1)Cc1nc(Cc2ccccc2Cl)no1 | - | - | - | - | - | . | . | . | .
Cc1nc(-c2ccc(S(=O)(=O)N3CCN(C4c5ccccc5-c5ccccc54)CC3)s2)cs1 | - | - | - | - | -5.3 | - | - | - | -
CCOC(=O)C1=C(C)NC(C)=C(C(=O)OC)C1c1cccc(Cl)c1Cl (stereo not drawn) | - | - | - | - | - | . | . | . | .
COc1ccccc1C(=O)OCC(=O)Nc1ccc(OC(F)F)cc1 | - | - | - | - | - | . | . | . | .
Cc1cccc(NC(=O)c2ccc(C(=O)c3ccccc3)cc2)n1 | - | - | - | - | -4.9 | 77% | - | - | -
CC(=O)c1sc2nsc(SCCN3CCCCC3)c2c1N | - | - | - | - | -5.16 | - | - | - | 51.7
O=C(Nc1ccc(C(=O)OC[C@@H]2CCCN3CCCC[C@H]23)cc1)c1cccc(Br)c1 | - | - | - | - | - | . | . | . | .
CCOc1ncccc1C(=O)OCc1ccc(C(=O)OC)cc1 | - | - | - | - | - | . | . | . | .
CCC(=O)N/C(=N\OCc1ccc(F)cc1)c1nonc1NC(=O)CC | - | - | - | - | - | . | . | . | .
O=C(/C=C/c1cccc([N+](=O)[O-])c1)N1CCN(c2ccccn2)CC1 | - | - | - | - | - | . | . | . | .
COc1ccc(/C(O)=C/C(=O)C(=O)NNC(=O)c2ccccc2)cc1 | - | - | - | - | - | . | . | . | .
COC(=O)c1ccc(CSc2nc(C)nc3sc(C)c(C)c23)o1 | - | - | - | - | -7.4 | - | - | - | -
O=C(Nc1ccc(C(=O)N2CCOCC2)cc1)c1cccs1 | - | - | - | - | -6.99 | 75.3% | - | - | -
O=c1c2ccccc2nc(/C=C/c2ccc(O)cc2)n1CCc1ccccc1 | - | - | - | - | - | . | . | . | .
Cc1cc(C)cc(N2C(=O)C3CC=CCC3C2=O)c1 (stereo not drawn) | - | - | - | - | -5.2 | - | - | - | -
C(=C\c1ccccc1)/CN1CCN(c2ncnc3c2oc2ccccc23)CC1 | - | - | - | - | -7.3 | 47% | - | - | -
Cc1nnc(SCC(=O)NC(=O)NC(C)(C)C)s1 | - | - | - | - | -5.6 | - | - | - | -
CC(C)(C)N1CC(C(=O)Nc2ccc(S(=O)(=O)N3CCCCC3)cc2)CC1=O (stereo not drawn) | - | - | - | - | - | . | . | . | .
Cc1ccc(CN2CCN(Cc3ccc(C)s3)CC2CCO)cc1 (stereo not drawn) | - | - | - | - | -5.08 | - | - | - | -
CC1=C(C(=O)Nc2ccccn2)C(c2cn(C)nc2C)C2=C(CCCC2=O)N1 (stereo not drawn) | - | - | - | - | -4.9 | - | - | - | -
O=C(CCCO)c1ccc2c(c1)OCCO2 | - | - | - | - | - | . | . | . | .
CC(C)S(=O)(=O)c1ccc(C(=O)Nc2ccc(F)cc2F)cn1 | - | - | - | - | -5.9 | - | - | - | -
Cc1cccnc1NC(=S)NC(=O)c1cncc(Br)c1 | - | - | - | - | -4.6 | - | - | - | -
O=C(NC(NC(=S)Nc1cc(Cl)ccc1Cl)C(Cl)(Cl)Cl)c1ccco1 (stereo not drawn) | - | - | - | - | -5.8 | 60% | - | - | -
O=C(COc1ncnc2ccccc12)NCCCN1CCCC1=O | - | - | - | - | - | . | . | . | .
SMILES | RGS4 act | RGS4 inh | MrgX1 ag | MrgX1 allo act | MrgX1 antagonist | MrgX1 antag conf | HEK293 Ca flux | HEK293 Ca counter | HEK293 Ca cntr2
CC1(C)CC(=O)C=C(NCCO)C1 | - | - | - | - | -4.7 | - | - | - | -
Cn1c2ccccc2c2cc(/C=N/NC(=O)c3ccc(O)cc3O)ccc21 | - | - | - | - | - | . | . | . | .
CC(SCC(=O)NC(C)C1CC2CCC1C2)C(=O)O (stereo not drawn) | - | - | - | - | - | . | . | . | .
COC(=O)c1ccc(COc2ccccc2/C=C(\C#N)C(=O)NC(C)C)cc1 | - | - | - | - | - | . | . | . | .
O=C1/C(=C\c2ccncc2)CCc2ccccc21 | - | - | - | - | - | . | . | . | .
COC(=O)c1nn(-c2ccccc2)c(Sc2ccc(Cl)cc2)c1/C=N/O | - | - | - | - | - | . | . | . | .
Cc1cccc(C(=O)NCc2nnc(SCc3ccc(F)cc3)n2C)c1 | - | - | - | - | -4.8 | - | - | - | -
O=C(NCCc1ccccc1)C(NS(=O)(=O)c1cccc2nsnc12)c1ccccc1 (stereo not drawn) | - | - | - | - | -4.7 | - | - | - | -
CCOC(=O)c1cnn(-c2ccc(C)cc2)c1N | - | - | - | - | -4.7 | - | - | - | -
CCOC(=O)CSc1nnc(CNC(=O)c2cccc(C)c2)n1C | - | - | - | - | - | . | . | . | .
Cc1ccc(C(=O)Nc2nc3ccccc3n3nnnc23)cc1 | - | - | - | - | -11 | 84% | - | - | -
COC(=O)c1ccc(CSc2nnc(SCc3ccc(C(=O)OC)o3)s2)o1 | - | - | - | - | - | . | . | . | .
CCC(CC)C(=O)c1c[nH]c(C(=O)NCCCN2CCOCC2)c1 | - | - | - | - | - | . | . | . | .
Cc1ccc2oc(=O)c3cnn(CC(=O)N(CCCN4CCOCC4)Cc4ccco4)c3c2c1 | . | . | - | - | - | . | . | . | .
CCc1ccc(/C=C2\C(=N)N3N=C(CC(=O)N4CCCCC4)SC3=NC2=O)cc1 | - | - | - | - | - | . | . | . | .
O=C(CSc1ccc(-c2cccnc2)nn1)Nc1ccc(F)c(F)c1 | - | - | - | - | - | . | . | . | .
CCCC1C(C#N)=C(N)Oc2n[nH]c(C(C)(C)C)c21 (stereo not drawn) | - | - | - | - | -5.1 | - | - | - | -
COCCn1c(SCc2nc3ccccc3s2)nc2ccccc21 | - | - | - | - | - | . | . | . | .
O=c1[nH]c2ccccc2nc1/C=C/c1ccc(F)cc1 | - | - | - | - | -8 | - | - | - | -
CC(C)(C)C(=O)CSc1ncnc2sc3c(c12)CCC3 | - | - | - | - | -9.68 | - | - | - | -
